The values below come from ChEMBL document CHEMBL1955832, “Facile synthesis, characterization and pharmacological activities of 3,6-disubstituted 1,2,4-triazolo[3,4-b][1,3,4]thiadiazoles and 5,6-dihydro-3,6-disubstituted-1,2,4-triazolo[3,4-b][1,3,4]thiadiazoles” (2012).

SMILES strings stand for the structures. ≈ marks a conversion by molar mass, not a printed value. Calls of active or inactive are those of the source. The rule behind the calls is not given here.

Assay [1] concerns Rattus norvegicus. The assay can be described thus: Antiinflammatory activity rat assessed as reduction of carrageenan-induced paw oedema at 100 mg/kg, po administered 30 mins before carrageenan challenge measured after 60 to 180 mins. It counts as functional, organism-based. The arrangement: dose 100 mg/kg. Summed up:
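Rats randomly assigned, 100 mg/kg orally as suspension in 1% carboxymethyl cellulose, 30 min before carrageenan injected into right hind paw. Paw thickness measured with vernier callipers at 60, 120 and 180 min. Diclofenac reference; mean ± SEM, n = 6, vs vehicle control.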

Assay [2] relates to Mus musculus. The assay can be described thus: Analgesic activity Wistar albino mouse assessed as tail withdrawal latency time at 100 mg/kg, po administered by intragastric tube after 60 mins (reference value: 1.363 +/- 0.1297 sec). It counts as functional.
Assay [3] deals with Mus musculus. The assay can be described thus: Analgesic activity Wistar albino mouse assessed as tail withdrawal latency time at 100 mg/kg, po administered by intragastric tube after 120 mins (reference value: 1.363 +/- 0.1297 sec). The class given is functional.
Assay [4] relates to Mus musculus. The assay can be described thus: Analgesic activity Wistar albino mouse assessed as tail withdrawal latency time at 100 mg/kg, po administered by intragastric tube after 180 mins (reference value: 1.363 +/- 0.1297 sec). The class given is functional.
In assay [5] the test system is Radical scavenging activity. The assay can be described thus: Antioxidant activity of the compound assessed as DPPH radical scavenging activity at 200 ug/ml after 20 mins. The class given is functional. Put shortly:
(§1)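 Compound dissolved in methylene dichloride at the stated concentration, mixed with 4 mL 0.1 mM methanolic DPPH, held 20 min at ambient temperature; absorbance read at 517 nm. Scavenging % = (A_DPPH − A_test)/A_DPPH × 100. Triplicate; ascorbic acid positive control.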
Background: Loss of DPPH colour is used to gauge radical scavenging.

Assay [6] has as its system Radical scavenging activity. The assay can be described thus: Antioxidant activity of the compound assessed as DPPH radical scavenging activity at 400 ug/ml after 20 mins. It counts as functional. Put shortly:
as §1

Assay [7] concerns Radical scavenging activity. The assay can be described thus: Antioxidant activity of the compound assessed as DPPH radical scavenging activity at 800 ug/ml after 20 mins. It counts as functional. Put shortly: as §1
Assay [8] concerns Staphylococcus aureus. The assay can be described thus: Antibacterial activity against Staphylococcus aureus ATTC 25923 after 16 to 18 hrs by serial dilution method. The class given is functional. Put shortly:
(§2)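 Serial drug dilutions in Mueller-Hinton broth adjusted to pH 5.0 with phosphate buffer, inoculated with standardized bacterial suspension, incubated 16–18 h at 37 °C; MIC taken as lowest concentration without conspicuous growth.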

The test system of assay [9] is Staphylococcus aureus. The assay can be described thus: Antibacterial activity against Staphylococcus aureus ATTC 25923 at MIC after 3 to 4 days by disc diffusion method. It counts as functional. Summed up: (§3)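 Agar well diffusion: seeded agar plates dried 1 h at 37 °C, wells punched and filled with test compound at MIC level in DMSO; DMSO solvent control. Plates in triplicate, kept at 37 °C for 3–4 days; zone of inhibition read.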
On the technique in general: A growth-free zone around the sample is the usual read-out of agar diffusion tests.

For assay [10], the system named is Escherichia coli. The assay can be described thus: Antibacterial activity against Escherichia coli ATTC 25922 after 16 to 18 hrs by serial dilution method. The class given is functional. Summed up:
as §2

Assay [11] has as its system Escherichia coli. The assay can be described thus: Antibacterial activity against Escherichia coli ATTC 25922 at MIC after 3 to 4 days by disc diffusion method. The class given is functional. Summed up: as §3
Assay [12] concerns Pseudomonas aeruginosa. The assay is described as follows: Antibacterial activity against Pseudomonas aeruginosa ATTC 27853 after 16 to 18 hrs by serial dilution method. It counts as functional. Summed up: as §2
Assay [13] relates to Pseudomonas aeruginosa. The assay can be described thus: Antibacterial activity against Pseudomonas aeruginosa ATTC 27853 at MIC after 3 to 4 days by disc diffusion method. It counts as functional. Put shortly: as §3
Assay [14] concerns Klebsiella pneumoniae. The assay can be described thus: Antibacterial activity against recultured Klebsiella pneumoniae after 16 to 18 hrs by serial dilution method. The class given is functional. Put shortly: as §2
Assay [15] has as its system Klebsiella pneumoniae. The assay can be described thus: Antibacterial activity against recultured Klebsiella pneumoniae at MIC after 3 to 4 days by disc diffusion method. The class given is functional. Put shortly:
as §3

The test system of assay [16] is Talaromyces marneffei. The assay is described as follows: Antifungal activity against recultured Penicillium marneffei by serial plate dilution method. It counts as functional.
Assay [17] concerns Talaromyces marneffei. The assay can be described thus: Antifungal activity against recultured Penicillium marneffei at MIC after 3 to 4 days. It counts as functional.
For assay [18], the system named is Trichophyton mentagrophytes. The assay is described as follows: Antifungal activity against recultured Trichophyton mentagrophytes by serial plate dilution method. It counts as functional.
The subject of assay [19] is Trichophyton mentagrophytes. The assay is described as follows: Antifungal activity against recultured Trichophyton mentagrophytes at MIC after 3 to 4 days. It counts as functional.
In assay [20] the test system is Aspergillus flavus. The assay is described as follows: Antifungal activity against Aspergillus flavus NCIM 524 by serial plate dilution method. It counts as functional.
For assay [21], the system named is Aspergillus flavus. The assay can be described thus: Antifungal activity against Aspergillus flavus NCIM 524 at MIC after 3 to 4 days. The class given is functional.
The subject of assay [22] is Aspergillus fumigatus. The assay can be described thus: Antifungal activity against Aspergillus fumigatus NCIM 902 by serial plate dilution method. The class given is functional.
In assay [23] the test system is Aspergillus fumigatus. The assay is described as follows: Antifungal activity against Aspergillus fumigatus NCIM 902 at MIC after 3 to 4 days. The class given is functional.

As for `COc1ccc(Br)c(-c2nnc3sc(-c4ccc(N)cc4)nn23)c1`, the result in assay [1] was Active. Besides, the Time was 3.675 s in assay [2], 3.563 s in [3] and 2.425 s in assay [4]. Also, the inhibition (as a rule, how much of the control response was suppressed) in assay [5] turned out to be 60.3%; in assay [6], 68%; in assay [7], 75.9%. Besides, the MIC (in general, the lowest concentration found to suppress growth) was determined as 31.1 µM (≈ 12.5 µg/mL) in [8]; 31.1 µM (≈ 12.5 µg/mL) in assay [10]; 15.5 µM (≈ 6.25 µg/mL) in assay [12]; 31.1 µM (≈ 12.5 µg/mL) in assay [14]; 31.1 µM (≈ 12.5 µg/mL) in assay [16]; 15.5 µM (≈ 6.25 µg/mL) in [18]. The MIC in [20] and in [22] was 31.1 µM (≈ 12.5 µg/mL) each time. Besides, the “diameter of the inhibition zone (DIZ)” value in assay [9] came to 11 mm; in assay [11], 11 mm; in [13], 16 mm; in assay [15] it was 11 mm; in [17], 11 mm; in assay [19] it was 16 mm. For the same molecule, the “diameter of the inhibition zone (DIZ)” value in assay [21] and in assay [23] was 11 mm in each case.
`COc1ccc(Br)c(-c2nnc3n2NC(c2ccccc2Cl)S3)c1` (stereo not drawn): the outcome in assay [1] was Active. In addition, the results for the Time in [2], in assay [3] and in assay [4] were 3.6 s, 3.25 s and 2.938 s, respectively. The figures for the inhibition in assay [5], in assay [6] and in [7] were 48%, 51.8% and 62.7%, respectively. The MIC in assay [8] was found to be 14.8 µM (≈ 6.25 µg/mL); in [10] it was 29.5 µM (≈ 12.5 µg/mL); in [12] it was 29.5 µM (≈ 12.5 µg/mL); in assay [14], 29.5 µM (≈ 12.5 µg/mL); in assay [16] it was 29.5 µM (≈ 12.5 µg/mL); in [18], 29.5 µM (≈ 12.5 µg/mL). The MIC in [20] and in [22] was 14.8 µM (≈ 6.25 µg/mL) in each case. The “diameter of the inhibition zone (DIZ)” value in assay [9] stood at 16 mm; in assay [11] it was 11 mm; in [13] it was 11 mm; in assay [15], 11 mm; in assay [17] it was 11 mm; in [19], 11 mm. Besides, the “diameter of the inhibition zone (DIZ)” value in assay [21] and in assay [23] was 16 mm each time.
Regarding `COc1ccc(Br)c(-c2nnc3sc(-c4ccc([N+](=O)[O-])cc4)nn23)c1`, in [1], the outcome was Active. Besides, the results for the Time in assay [2], in assay [3] and in [4] were 3.375 s, 3.263 s and 2.663 s, respectively. Besides, the values for the inhibition in [5], in [6] and in assay [7] were 62.9%, 68.1% and 71.9%, respectively. The MIC in assay [8] came out at 28.9 µM (≈ 12.5 µg/mL); in [10] it was 28.9 µM (≈ 12.5 µg/mL); in [12] it was 28.9 µM (≈ 12.5 µg/mL); in assay [14], 28.9 µM (≈ 12.5 µg/mL); in assay [16], 14.5 µM (≈ 6.25 µg/mL); in assay [18], 14.5 µM (≈ 6.25 µg/mL). Also, the MIC in [20] and in assay [22] was 14.5 µM (≈ 6.25 µg/mL) throughout. For the same molecule, the “diameter of the inhibition zone (DIZ)” value was determined as 11 mm in assay [9]; 11 mm in [11]; 11 mm in assay [13]; 11 mm in assay [15]; 16 mm in [17]; 16 mm in [19]. Also, the “diameter of the inhibition zone (DIZ)” value in assay [21] and in [23] was 16 mm throughout.
With `COc1ccc(Br)c(-c2nnc3sc(-c4cc(Cl)cc(Cl)c4)nn23)c1`, the outcome in [1] was Active. In addition, the Time was found to be 3.421 s in [2], 3.075 s in assay [3] and 2.388 s in [4]. Also, the inhibition in assay [5] came out at 49.8%; in assay [6], 54.3%; in assay [7] it was 66.8%. The MIC in assay [8] was found to be 27.4 µM (≈ 12.5 µg/mL); in assay [10], 13.7 µM (≈ 6.25 µg/mL); in assay [12], 13.7 µM (≈ 6.25 µg/mL); in assay [14] it was 13.7 µM (≈ 6.25 µg/mL); in assay [16] it was 13.7 µM (≈ 6.25 µg/mL); in assay [18], 13.7 µM (≈ 6.25 µg/mL). Besides, the MIC in [20] came out at 27.4 µM (≈ 12.5 µg/mL); in assay [22], 13.7 µM (≈ 6.25 µg/mL). The “diameter of the inhibition zone (DIZ)” value was 11 mm in assay [9]; 16 mm in assay [11]; 16 mm in [13]; 16 mm in assay [15]; 16 mm in assay [17]; 16 mm in assay [19]. Further, the “diameter of the inhibition zone (DIZ)” value in assay [21] is listed as 11 mm; in [23], 16 mm.
For `COc1ccc(C2Nn3c(nnc3-c3cc(OC)ccc3Br)S2)cc1` (stereo not drawn), in assay [1], the result was Active. In addition, the Time in assay [2] stood at 3.468 s; in [3], 3.334 s; in assay [4] it was 2.841 s. Further, the inhibition in assay [5] is 40.6%; in [6], 65.9%; in assay [7] it was 77.9%. For the same molecule, the MIC amounted to 29.8 µM (≈ 12.5 µg/mL) in assay [8]; 29.8 µM (≈ 12.5 µg/mL) in assay [10]; 29.8 µM (≈ 12.5 µg/mL) in assay [12]; 29.8 µM (≈ 12.5 µg/mL) in [14]; 14.9 µM (≈ 6.25 µg/mL) in [16]; 29.8 µM (≈ 12.5 µg/mL) in assay [18]. The MIC turned out to be 29.8 µM (≈ 12.5 µg/mL) in assay [20] and 14.9 µM (≈ 6.25 µg/mL) in assay [22]. For the same molecule, the “diameter of the inhibition zone (DIZ)” value is 11 mm in assay [9]; 11 mm in assay [11]; 11 mm in assay [13]; 11 mm in assay [15]; 16 mm in assay [17]; 11 mm in assay [19]. For the same molecule, the “diameter of the inhibition zone (DIZ)” value in [21] amounted to 11 mm; in [23] it was 16 mm.
In the case of `COc1ccc(Br)c(-c2nnc3n2NC(c2cccc(Cl)c2)S3)c1` (stereo not drawn), in assay [1], the outcome was Active. Further, the figures for the Time in assay [2], in [3] and in assay [4] were 3.546 s, 3.623 s and 2.235 s, respectively. For the same molecule, the values for the inhibition in assay [5], in [6] and in assay [7] were 35.9%, 44.7% and 62.5%, respectively. Besides, the MIC in [8], in [10], in assay [12], in [14], in assay [16] and in assay [18] was 29.5 µM (≈ 12.5 µg/mL) throughout. The MIC in [20] and in assay [22] was 29.5 µM (≈ 12.5 µg/mL) each time. Also, the “diameter of the inhibition zone (DIZ)” value in [9], in assay [11], in [13], in [15], in assay [17] and in [19] was 11 mm each time. The “diameter of the inhibition zone (DIZ)” value in assay [21] and in assay [23] was 11 mm throughout.
